Drawing on ChEMBL document CHEMBL4014339, “Discovery of 1,4-Benzodiazepine-2,5-dione (BZD) Derivatives as Dual Nucleotide Binding Oligomerization Domain Containing 1/2 (NOD1/NOD2) Antagonists Sensitizing Paclitaxel (PTX) To Suppress Lewis Lung Carcinoma (LLC) Growth in Vivo” (J Med Chem, 2017), this text covers inhibition and IC50 for 13 molecules.

Molecules are shown by their SMILES.

T3 sequence (Q9HC29 whole entry, the tested form may be a part): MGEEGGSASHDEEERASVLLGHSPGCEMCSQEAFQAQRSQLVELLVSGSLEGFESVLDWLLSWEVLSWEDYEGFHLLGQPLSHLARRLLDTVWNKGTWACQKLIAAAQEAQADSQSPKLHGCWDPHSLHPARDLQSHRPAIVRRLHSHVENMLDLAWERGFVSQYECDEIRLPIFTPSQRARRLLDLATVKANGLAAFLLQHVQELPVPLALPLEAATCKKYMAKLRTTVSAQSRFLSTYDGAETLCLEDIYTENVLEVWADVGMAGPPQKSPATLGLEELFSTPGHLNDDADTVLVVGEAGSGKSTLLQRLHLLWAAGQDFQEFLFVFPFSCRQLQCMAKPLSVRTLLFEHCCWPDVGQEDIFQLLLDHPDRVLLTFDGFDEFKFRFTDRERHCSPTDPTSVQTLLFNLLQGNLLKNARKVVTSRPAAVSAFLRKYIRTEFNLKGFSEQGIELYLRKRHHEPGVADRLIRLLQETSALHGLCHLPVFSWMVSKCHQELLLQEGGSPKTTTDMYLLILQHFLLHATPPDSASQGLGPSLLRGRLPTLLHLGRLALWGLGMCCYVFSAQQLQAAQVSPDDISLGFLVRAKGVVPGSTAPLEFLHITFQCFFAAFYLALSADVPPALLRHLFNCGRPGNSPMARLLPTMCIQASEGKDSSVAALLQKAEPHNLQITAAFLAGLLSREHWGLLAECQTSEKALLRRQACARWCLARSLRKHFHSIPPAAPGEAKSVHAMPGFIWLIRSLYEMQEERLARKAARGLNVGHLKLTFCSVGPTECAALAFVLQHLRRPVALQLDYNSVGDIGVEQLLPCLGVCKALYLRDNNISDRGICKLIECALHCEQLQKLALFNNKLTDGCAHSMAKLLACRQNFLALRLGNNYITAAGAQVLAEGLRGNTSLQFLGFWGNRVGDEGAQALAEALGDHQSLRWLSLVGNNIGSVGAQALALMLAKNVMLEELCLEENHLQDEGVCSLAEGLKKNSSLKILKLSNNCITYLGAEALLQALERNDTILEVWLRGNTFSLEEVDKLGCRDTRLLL

For the first experiment, the target named is T1, Nucleotide-binding oligomerization domain-containing protein 1 (Homo sapiens) (UniProt Q9Y239).
T1 sequence (whole entry): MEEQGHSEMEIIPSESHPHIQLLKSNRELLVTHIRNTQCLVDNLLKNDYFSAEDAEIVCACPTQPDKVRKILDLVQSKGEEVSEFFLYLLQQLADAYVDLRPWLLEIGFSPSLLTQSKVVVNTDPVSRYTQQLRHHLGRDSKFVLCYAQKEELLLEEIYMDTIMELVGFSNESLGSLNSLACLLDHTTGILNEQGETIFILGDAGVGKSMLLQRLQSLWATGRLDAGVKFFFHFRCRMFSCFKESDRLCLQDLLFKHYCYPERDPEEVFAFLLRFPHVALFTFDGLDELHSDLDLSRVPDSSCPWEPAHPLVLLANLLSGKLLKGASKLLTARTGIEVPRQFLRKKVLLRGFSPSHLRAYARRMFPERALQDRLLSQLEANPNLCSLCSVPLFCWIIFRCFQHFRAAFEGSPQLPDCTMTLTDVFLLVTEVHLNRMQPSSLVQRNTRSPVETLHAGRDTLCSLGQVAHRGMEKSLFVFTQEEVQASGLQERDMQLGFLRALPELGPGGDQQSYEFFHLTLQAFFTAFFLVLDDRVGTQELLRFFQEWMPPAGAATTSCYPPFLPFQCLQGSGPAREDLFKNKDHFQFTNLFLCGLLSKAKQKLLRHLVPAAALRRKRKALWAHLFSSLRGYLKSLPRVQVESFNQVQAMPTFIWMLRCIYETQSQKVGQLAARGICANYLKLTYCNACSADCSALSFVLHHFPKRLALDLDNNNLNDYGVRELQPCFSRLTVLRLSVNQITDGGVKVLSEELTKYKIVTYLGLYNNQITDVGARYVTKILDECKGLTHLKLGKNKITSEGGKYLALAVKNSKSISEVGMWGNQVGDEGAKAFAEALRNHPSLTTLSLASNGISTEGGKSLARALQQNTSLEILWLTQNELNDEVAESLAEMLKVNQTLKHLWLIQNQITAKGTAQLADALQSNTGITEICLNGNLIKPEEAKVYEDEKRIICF
The experiment is described as follows: Antagonist activity at human NOD1 expressed in HEK-Blue cells assessed as inhibition of C12-iE-DAP-stimulated cell activation at 10 uM preincubated for 3 hrs followed by C12-iE-DAP addition measured after 20 hrs by SEAP reporter gene assay. It is filed as cell-based. A digest of the protocol: (§1)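 HEK-Blue hNOD1 or hNOD2 cells preincubated with compound 3 h, then stimulated 20 h with C12-iE-DAP 50 ng/mL (NOD1) or MDP 100 ng/mL (NOD2); SEAP in supernatant quantified. Primary screen at 10 μM, hits repeated in triplicate; IC50 from dose-response, mean ± SD (n = 3), only for compounds reaching ≥50% inhibition at the screening concentration.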
Background: In a reporter assay the amount or activity of a reporter protein is the signal.
One may read the inhibition as the drop in the measured response relative to a control, in per cent. For the molecule `COC(=O)CC[C@H]1NC(=O)c2cc(Oc3cc(N(C)C)ccc3Cl)c(NC(=O)COCc3ccccc3)cc2NC1=O`, the inhibition is 29.3%.
Take `CCCNC(=O)CC[C@H]1NC(=O)c2cc(Oc3cccc(N(C)C)c3)c(NC(=O)COCc3ccc(F)cc3)cc2NC1=O`: the inhibition stood at 80.1%.
Regarding `COC(=O)CC[C@H]1NC(=O)c2cc(Oc3cc(N(C)C)cc(Cl)c3Cl)c(NC(=O)COCc3ccccc3)cc2NC1=O`, the inhibition was 1.4%.
On the same count and under the same terms, with `COC(=O)CC[C@H]1NC(=O)c2cc(Oc3cc(Cl)cc(N(C)C)c3)c(NC(=O)COCc3ccccc3)cc2NC1=O` the figure was 4.89%; with `COC(=O)CC[C@H]1NC(=O)c2cc(Oc3cc(N(C)C)c(Cl)c(Cl)c3Cl)c(NC(=O)COCc3ccccc3)cc2NC1=O`, 11.1%; with `CCCNC(=O)CC[C@H]1NC(=O)c2cc(Oc3cccc(N(C)C)c3)c(NC(=O)COCc3ccc(Br)cc3)cc2NC1=O`, 50.5%.

A further experiment deals with T1, Nucleotide-binding oligomerization domain-containing protein 1 (Homo sapiens). Description: Antagonist activity at human NOD1 expressed in HEK-blue cells assessed as inhibition of C12-iE-DAP-stimulated cell activation at 5 uM preincubated for 3 hrs followed by C12-iE-DAP addition measured after 20 hrs by SEAP reporter gene assay. Type of experiment: cell-based.
Consider `COC(=O)CC[C@H]1NC(=O)c2cc(Oc3cccc(N(C)C)c3)c(NC(=O)COCc3ccccc3Cl)cc2NC1=O`, for which the inhibition is -5.97%.
Same read-out and setting: with `COC(=O)CC[C@@H]1NC(=O)c2cc(Oc3cccc(N(C)C)c3)c(NC(=O)COCc3ccc(C(F)(F)F)cc3)cc2NC1=O` the figure was 89.6%; with `COC(=O)CC[C@H]1NC(=O)c2cc(Oc3cc(N(C)C)ccc3Cl)c(NC(=O)COCc3ccccc3)cc2NC1=O`, 24.8%; with `CCCNC(=O)CC[C@H]1NC(=O)c2cc(Oc3cccc(N(C)C)c3)c(NC(=O)COCc3ccc(F)cc3)cc2NC1=O`, 68%.
Turning to `C[C@@H]1NC(=O)c2cc(Oc3cccc(N(C)C)c3)c(NC(=O)COCc3ccc(C(F)(F)F)cc3)cc2NC1=O`, the inhibition came out at 73.8%.
Regarding `COC(=O)CC[C@H]1NC(=O)c2cc(Oc3cc(N(C)C)cc(Cl)c3Cl)c(NC(=O)COCc3ccccc3)cc2NC1=O`, the inhibition was -5.19%.
The same measure, in the same setting: the value for `COC(=O)CC[C@H]1NC(=O)c2cc(Oc3cc(Cl)cc(N(C)C)c3)c(NC(=O)COCc3ccccc3)cc2NC1=O` was 47.1%.
With `COC(=O)CC[C@H]1NC(=O)c2cc(Oc3cc(N(C)C)c(Cl)c(Cl)c3Cl)c(NC(=O)COCc3ccccc3)cc2NC1=O`, the inhibition amounted to 16.2%.
Turning to `C=CCOCC(=O)Nc1cc2c(cc1Oc1cccc(N(C)C)c1)C(=O)N[C@H](CCC(=O)OC)C(=O)N2`, the inhibition was determined as 43.3%.
Same read-out and setting: with `COC(=O)CC[C@@H]1NC(=O)c2cc(Oc3cccc(N(C)C)c3)c(NC(=O)COCc3ccc(F)cc3Cl)cc2NC1=O` the figure was 29.3%; with `CCCNC(=O)CC[C@H]1NC(=O)c2cc(Oc3cccc(N(C)C)c3)c(NC(=O)COCc3ccc(Br)cc3)cc2NC1=O`, 50.2%.
On to `COC(=O)CC[C@H]1NC(=O)c2cc(Oc3cccc(N(C)C)c3)c(NC(=O)COCc3ccc4ccccc4c3)cc2NC1=O`, for which the inhibition worked out at 77.7%.
On the same count and under the same terms, with `COC(=O)CC[C@H]1NC(=O)c2cc(Oc3cccc(N(C)C)c3)c(NC(=O)CCCc3ccccc3)cc2NC1=O` the figure was 22.2%.

A further experiment addresses T2, Nucleotide-binding oligomerization domain-containing protein 1 (Homo sapiens, UniProt Q9Y239).
T2 sequence (Q9Y239 whole entry): T1 sequence (whole entry)
The experiment is described as follows: Antagonist activity at human NOD1 expressed in HEK-blue cells assessed as inhibition of C12-iE-DAP-stimulated cell activation preincubated for 3 hrs followed by C12-iE-DAP addition measured after 20 hrs by SEAP reporter gene assay. Type of experiment: cell-based. In a few lines:
as §1
One may read the IC50 as the point on the concentration scale where inhibition reaches its midpoint. For the molecule `COC(=O)CC[C@@H]1NC(=O)c2cc(Oc3cccc(N(C)C)c3)c(NC(=O)COCc3ccc(C(F)(F)F)cc3)cc2NC1=O`, the half-maximal inhibitory concentration (IC50) turned out to be 580 nM.
For the molecule `CCCNC(=O)CC[C@H]1NC(=O)c2cc(Oc3cccc(N(C)C)c3)c(NC(=O)COCc3ccc(F)cc3)cc2NC1=O`, the half-maximal inhibitory concentration (IC50) is 2810 nM.
Still for that read-out and setting: the value for `C[C@@H]1NC(=O)c2cc(Oc3cccc(N(C)C)c3)c(NC(=O)COCc3ccc(C(F)(F)F)cc3)cc2NC1=O` was 1930 nM.
As to `COC(=O)CC[C@H]1NC(=O)c2cc(Oc3cccc(N(C)C)c3)c(NC(=O)COCc3ccc4ccccc4c3)cc2NC1=O`, the IC50 amounted to 1610 nM.

The target in another experiment is T3, Nucleotide-binding oligomerization domain-containing protein 2 (Homo sapiens, UniProt Q9HC29). The experiment is described as follows: Antagonist activity at human NOD2 expressed in HEK-Blue cells assessed as inhibition of MDP-stimulated cell activation at 10 uM preincubated for 3 hrs followed by MDP addition measured after 20 hrs by SEAP reporter gene assay. It is filed as cell-based. A digest of the protocol:
as §1
In the case of `COC(=O)CC[C@H]1NC(=O)c2cc(Oc3cccc(N(C)C)c3)c(NC(=O)COCc3ccccc3Cl)cc2NC1=O`, the inhibition was 23.8%.
As for `COC(=O)CC[C@H]1NC(=O)c2cc(Oc3cc(N(C)C)ccc3Cl)c(NC(=O)COCc3ccccc3)cc2NC1=O`, the inhibition was determined as 7.26%.
For `CCCNC(=O)CC[C@H]1NC(=O)c2cc(Oc3cccc(N(C)C)c3)c(NC(=O)COCc3ccc(F)cc3)cc2NC1=O`, the inhibition came to 48.8%.
Same read-out and setting: with `COC(=O)CC[C@H]1NC(=O)c2cc(Oc3cc(N(C)C)cc(Cl)c3Cl)c(NC(=O)COCc3ccccc3)cc2NC1=O` the figure was 6.85%; with `COC(=O)CC[C@H]1NC(=O)c2cc(Oc3cc(Cl)cc(N(C)C)c3)c(NC(=O)COCc3ccccc3)cc2NC1=O`, 56.5%.
Turning to `COC(=O)CC[C@H]1NC(=O)c2cc(Oc3cc(N(C)C)c(Cl)c(Cl)c3Cl)c(NC(=O)COCc3ccccc3)cc2NC1=O`, the inhibition turned out to be 17.4%.
For the molecule `CCCNC(=O)CC[C@H]1NC(=O)c2cc(Oc3cccc(N(C)C)c3)c(NC(=O)COCc3ccc(Br)cc3)cc2NC1=O`, the inhibition came to 31%.

A further experiment deals with T3, Nucleotide-binding oligomerization domain-containing protein 2. Description: Antagonist activity at human NOD2 expressed in HEK-Blue cells assessed as inhibition of MDP-stimulated cell activation at 5 uM preincubated for 3 hrs followed by MDP addition measured after 20 hrs by SEAP reporter gene assay. It is filed as cell-based.
As for `COC(=O)CC[C@H]1NC(=O)c2cc(Oc3cccc(N(C)C)c3)c(NC(=O)COCc3ccccc3Cl)cc2NC1=O`, the inhibition was found to be 20.9%.
The same measure, in the same setting: the value for `COC(=O)CC[C@@H]1NC(=O)c2cc(Oc3cccc(N(C)C)c3)c(NC(=O)COCc3ccc(C(F)(F)F)cc3)cc2NC1=O` was 87.8%; that for `COC(=O)CC[C@H]1NC(=O)c2cc(Oc3cc(N(C)C)ccc3Cl)c(NC(=O)COCc3ccccc3)cc2NC1=O` was 11%.
Same read-out and setting: the value for `CCCNC(=O)CC[C@H]1NC(=O)c2cc(Oc3cccc(N(C)C)c3)c(NC(=O)COCc3ccc(F)cc3)cc2NC1=O` was 30.8%.
Turning to `C[C@@H]1NC(=O)c2cc(Oc3cccc(N(C)C)c3)c(NC(=O)COCc3ccc(C(F)(F)F)cc3)cc2NC1=O`, the inhibition is 64.5%.
Same read-out and setting: the value for `COC(=O)CC[C@H]1NC(=O)c2cc(Oc3cc(N(C)C)cc(Cl)c3Cl)c(NC(=O)COCc3ccccc3)cc2NC1=O` was 9.23%; that for `COC(=O)CC[C@H]1NC(=O)c2cc(Oc3cc(Cl)cc(N(C)C)c3)c(NC(=O)COCc3ccccc3)cc2NC1=O` was 54.9%.
Same read-out and setting: the value for `COC(=O)CC[C@H]1NC(=O)c2cc(Oc3cc(N(C)C)c(Cl)c(Cl)c3Cl)c(NC(=O)COCc3ccccc3)cc2NC1=O` was 11.1%.
Still for that read-out and setting: with `C=CCOCC(=O)Nc1cc2c(cc1Oc1cccc(N(C)C)c1)C(=O)N[C@H](CCC(=O)OC)C(=O)N2` the figure was 38.5%; with `COC(=O)CC[C@@H]1NC(=O)c2cc(Oc3cccc(N(C)C)c3)c(NC(=O)COCc3ccc(F)cc3Cl)cc2NC1=O`, 10.3%; with `CCCNC(=O)CC[C@H]1NC(=O)c2cc(Oc3cccc(N(C)C)c3)c(NC(=O)COCc3ccc(Br)cc3)cc2NC1=O`, 40.3%.
Take `COC(=O)CC[C@H]1NC(=O)c2cc(Oc3cccc(N(C)C)c3)c(NC(=O)COCc3ccc4ccccc4c3)cc2NC1=O`: the inhibition is 70.9%.
On the same count and under the same terms, with `COC(=O)CC[C@H]1NC(=O)c2cc(Oc3cccc(N(C)C)c3)c(NC(=O)CCCc3ccccc3)cc2NC1=O` the figure was 18%.

For another experiment the target is unchanged. Description: Antagonist activity at human NOD2 expressed in HEK-Blue cells assessed as inhibition of MDP-stimulated cell activation preincubated for 3 hrs followed by MDP addition measured after 20 hrs by SEAP reporter gene assay. It is filed as cell-based. A digest of the protocol: as §1
On to `COC(=O)CC[C@@H]1NC(=O)c2cc(Oc3cccc(N(C)C)c3)c(NC(=O)COCc3ccc(C(F)(F)F)cc3)cc2NC1=O`, for which the concentration for half-maximal inhibition (IC50) is 590 nM.
Same read-out and setting: the value for `C[C@@H]1NC(=O)c2cc(Oc3cccc(N(C)C)c3)c(NC(=O)COCc3ccc(C(F)(F)F)cc3)cc2NC1=O` was 940 nM; that for `COC(=O)CC[C@H]1NC(=O)c2cc(Oc3cc(Cl)cc(N(C)C)c3)c(NC(=O)COCc3ccccc3)cc2NC1=O` was 5050 nM.
As to `COC(=O)CC[C@H]1NC(=O)c2cc(Oc3cccc(N(C)C)c3)c(NC(=O)COCc3ccc4ccccc4c3)cc2NC1=O`, the half-inhibitory concentration (IC50) amounted to 1580 nM.
